Source: ChEMBL document CHEMBL4152269, “New N-phenylpyrrolamide DNA gyrase B inhibitors: Optimization of efficacy and antibacterial activity” (Eur J Med Chem, 2018)
Converted amounts (≈) assume the structure as drawn. The source made the active and inactive calls. No cut-off for these calls is given here.

Legend:
HUVEC = assay: Cytotoxicity against HUVEC assessed as reduction in cell proliferation after 72 hrs by MTS assay; type: cell-based; details: Homo sapiens
How it was run: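 MTS assay in HUVEC grown in Eagle's MEM with 2 mM L-glutamine, penicillin/streptomycin and 10% FBS, at 37 °C under 5% CO2. Cells seeded at 2000 per well, attached for 24 h, then exposed to six compound concentrations (0.5% DMSO final) for 72 h. Reagent added for 3 h before reading A490. IC50 derived against DMSO-treated cells; triplicate wells, two repeats.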

[1] = Inhibition of Staphylococcus aureus topoisomerase-4 assessed as residual activity preincubated for 10 mins followed by ATP addition measured after 30 mins by purine nucleoside phosphorylase enzyme coupled spectrophotometric method
Escherichia coli [2] = assay: Antibacterial activity against tolC deficient Escherichia coli JW5503 after 18 hrs by broth microdilution method; type: functional; details: JW5503, 18 h
Staphylococcus aureus [3] = assay: Antibacterial activity against Staphylococcus aureus ATCC 25923 after 18 hrs by broth microdilution method; type: functional; details: ATCC 25923, 18 h
Pseudomonas aeruginosa = assay: Growth inhibition of Pseudomonas aeruginosa ATCC 27853 at 50 uM after 24 hrs by broth microdilution method relative to control; type: functional; details: ATCC 27853, 24 h, read-out: GI
Escherichia coli [4] = assay: Inhibition of Escherichia coli C-terminal His6-tagged topoisomerase-4 expressed in Escherichia coli BL21(DE3) assessed as residual activity at 1 uM preincubated for 10 mins followed by ATP addition measured after 30 mins by purine nucleoside phosphorylase enzyme coupled spectrophotometric method relative to control
Escherichia coli [5] = assay: Growth inhibition of tolC deficient Escherichia coli JW5503 at 50 uM after 24 hrs by broth microdilution method relative to control; type: functional; details: JW5503, 24 h, read-out: GI
Enterococcus faecalis [6] = assay: Growth inhibition of Enterococcus faecalis ATCC 29212 at 50 uM after 24 hrs by broth microdilution method relative to control; type: functional; details: ATCC 29212, 24 h, read-out: GI
DNA gyrase subunit B [7] = molecular target: DNA gyrase subunit B (Staphylococcus aureus, UniProt P0A0K8); assay: Inhibition of Staphylococcus aureus DNA gyrase B preincubated for 10 mins followed by ATP addition measured after 30 mins by purine nucleoside phosphorylase enzyme coupled spectrophotometric method
DNA gyrase subunit B [8] = molecular target: DNA gyrase subunit B (Escherichia coli, UniProt P0AES6); assay: Inhibition of Escherichia coli DNA gyrase by supercoiling assay
Enterococcus faecalis [9] = assay: Antibacterial activity against Enterococcus faecalis ATCC 29212 after 18 hrs by broth microdilution method; type: functional; details: ATCC 29212, 18 h
Staphylococcus aureus [10] = assay: Growth inhibition of Staphylococcus aureus ATCC 25923 at 50 uM after 24 hrs by broth microdilution method relative to control; type: functional; details: ATCC 25923, 24 h, read-out: GI
Escherichia coli [11] = assay: Growth inhibition of lpxC deficient Escherichia coli JD17464 at 50 uM after 24 hrs by broth microdilution method relative to control; type: functional; details: JD17464, 24 h, read-out: GI
Escherichia coli [12] = assay: Growth inhibition of Escherichia coli ATCC 25922 at 50 uM after 24 hrs by broth microdilution method relative to control; type: functional; details: ATCC 25922, 24 h, read-out: GI
[13] = Inhibition of Escherichia coli topoisomerase-4
Staphylococcus aureus [14] = assay: Antibacterial activity against Staphylococcus aureus; type: functional
Escherichia coli [15] = assay: Antibacterial activity against mrcB deficient Escherichia coli BW25113 up to 20 uM after 18 hrs in presence of efflux pump inhibitor PAbetaN by broth microdilution method; type: functional, organism-based
How it was run: (§1)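 Same EUCAST broth microdilution in cation-adjusted Mueller-Hinton II broth, 12-step compound dilutions, about 5 × 10^4 bacteria per well, 37 °C, 300 rpm, OD600 at 18 h. Parental and mutant strains were co-treated with the efflux pump inhibitor PAβN. MIC taken as normalized OD600 below 0.05; 3 replicates.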

Staphylococcus aureus [16] = assay: Antibacterial activity against Staphylococcus aureus ATCC 29213 after 18 hrs by broth microdilution method; type: functional; details: ATCC 29213, 18 h
How it was run: (§2)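 EUCAST/ISO 20776-1 broth microdilution using 12-step serial dilutions in cation-adjusted Mueller-Hinton II broth. About 5 × 10^4 bacteria were inoculated per well and incubated at 37 °C, shaken at 300 rpm, for 18 h. Growth was read as OD600. MIC is the lowest concentration giving background-normalized OD600 below 0.05, from 3 replicates.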

Escherichia coli [17] = assay: Antibacterial activity against dapF deficient Escherichia coli BW25113 up to 50 uM after 18 hrs by broth microdilution method; type: functional, organism-based
How it was run: (§3)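 Broth microdilution per EUCAST/ISO 20776-1:2006: 12-step serial dilutions of compound in cation-adjusted Mueller-Hinton II broth, about 5 × 10^4 bacteria per well, 37 °C with shaking at 300 rpm, OD600 read after 18 h. MIC is the lowest concentration with background-normalized OD600 below 0.05, i.e. no visible growth; 3 replicates. Top concentration 50 μM.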

Escherichia coli [18] = assay: Antibacterial activity against Escherichia coli ATCC 25922 up to 50 uM after 18 hrs by broth microdilution method; type: functional, organism-based; how it was run: as §3
Escherichia coli [19] = assay: Antibacterial activity against Escherichia coli BW25113 up to 20 uM after 18 hrs in presence of efflux pump inhibitor PAbetaN by broth microdilution method; type: functional, organism-based
Escherichia coli [20] = assay: Antibacterial activity against surA deficient Escherichia coli BW25113 after 18 hrs in presence of efflux pump inhibitor PAbetaN by broth microdilution method; type: functional; details: BW25113, 18 h
How it was run: (§4)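 Efflux pump inhibitor PAβN was added to EUCAST/ISO 20776-1 broth microdilution using 12-step serial dilutions in cation-adjusted Mueller-Hinton II broth. About 5 × 10^4 bacteria were inoculated per well and incubated at 37 °C, shaken at 300 rpm, for 18 h, then read at OD600. MIC is the lowest concentration with background-normalized OD600 below 0.05, from 3 replicates.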

Escherichia coli [21] = assay: Antibacterial activity against tolC deficient Escherichia coli BW25113 up to 50 uM after 18 hrs by broth microdilution method; type: functional, organism-based; how it was run: as §3
Escherichia coli [22] = assay: Antibacterial activity against Escherichia coli MG1655 up to 50 uM after 18 hrs by broth microdilution method; type: functional, organism-based; details: K-12 substr. MG1655; how it was run: as §3
Escherichia coli [23] = assay: Antibacterial activity against dapF deficient Escherichia coli BW25113 up to 20 uM after 18 hrs in presence of efflux pump inhibitor PAbetaN by broth microdilution method; type: functional, organism-based; how it was run: as §1
Escherichia coli [24] = assay: Antibacterial activity against Escherichia coli BW25113 up to 50 uM after 18 hrs by broth microdilution method; type: functional, organism-based; how it was run: as §3
Escherichia coli [25] = assay: Antibacterial activity against acrB deficient Escherichia coli BW25113 up to 50 uM after 18 hrs by broth microdilution method; type: functional, organism-based; how it was run: as §3
Escherichia coli [26] = assay: Antibacterial activity against surA deficient Escherichia coli BW25113 up to 50 uM after 18 hrs by broth microdilution method; type: functional, organism-based; how it was run: as §3
Escherichia coli [27] = assay: Antibacterial activity against Escherichia coli ATCC 25922 after 18 hrs in presence of efflux pump inhibitor PAbetaN by broth microdilution method; type: functional; details: ATCC 25922, 18 h; how it was run: as §4
[28] = Cytotoxicity against human HepG2 cells assessed as cell proliferation at 50 uM after 72 hrs by MTS assay relative to control; type: cell-based; details: read-out: Activity
How it was run: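 MTS assay in HepG2 grown in Eagle's MEM with 2 mM L-glutamine, penicillin/streptomycin and 10% FBS, at 37 °C under 5% CO2. Cells seeded at 2000 per well and attached for 24 h. Compound added at 50 μM (0.5% DMSO final) for 72 h, then reagent for 3 h and A490 read. […] Triplicate wells, two repeats, Welch's t-test.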

Escherichia coli [29] = assay: Antibacterial activity against Escherichia coli MG1655 harboring NOG R136C mutant up to 50 uM after 18 hrs in presence of efflux pump inhibitor PAbetaN by broth microdilution method; type: functional, organism-based; details: K-12 substr. MG1655
Escherichia coli [30] = assay: Antibacterial activity against mrcB deficient Escherichia coli BW25113 up to 50 uM after 18 hrs by broth microdilution method; type: functional, organism-based; how it was run: as §2
Escherichia coli [31] = assay: Antibacterial activity against Escherichia coli MG1655 after 18 hrs in presence of efflux pump inhibitor PAbetaN by broth microdilution method; type: functional; details: K-12 substr. MG1655, 18 h; how it was run: as §4
[32] = Inhibition of Escherichia coli C-terminal His6-tagged topoisomerase-4 expressed in Escherichia coli BL21(DE3) preincubated for 10 mins followed by ATP addition measured after 30 mins by purine nucleoside phosphorylase enzyme coupled spectrophotometric method
Staphylococcus aureus [33] = assay: Antibacterial activity against methicillin-resistant Staphylococcus aureus ATCC 43300 after 18 hrs by broth microdilution method; type: functional; details: ATCC 43300, 18 h
Enterococcus faecalis [34] = assay: Antibacterial activity against Enterococcus faecalis; type: functional, organism-based
Escherichia coli [35] = assay: microbe, parasite or virus in culture; details: ATCC 25922, 18 h

Sequence of DNA gyrase subunit B (Staphylococcus aureus, UniProt P0A0K8) (P0A0K8 whole entry): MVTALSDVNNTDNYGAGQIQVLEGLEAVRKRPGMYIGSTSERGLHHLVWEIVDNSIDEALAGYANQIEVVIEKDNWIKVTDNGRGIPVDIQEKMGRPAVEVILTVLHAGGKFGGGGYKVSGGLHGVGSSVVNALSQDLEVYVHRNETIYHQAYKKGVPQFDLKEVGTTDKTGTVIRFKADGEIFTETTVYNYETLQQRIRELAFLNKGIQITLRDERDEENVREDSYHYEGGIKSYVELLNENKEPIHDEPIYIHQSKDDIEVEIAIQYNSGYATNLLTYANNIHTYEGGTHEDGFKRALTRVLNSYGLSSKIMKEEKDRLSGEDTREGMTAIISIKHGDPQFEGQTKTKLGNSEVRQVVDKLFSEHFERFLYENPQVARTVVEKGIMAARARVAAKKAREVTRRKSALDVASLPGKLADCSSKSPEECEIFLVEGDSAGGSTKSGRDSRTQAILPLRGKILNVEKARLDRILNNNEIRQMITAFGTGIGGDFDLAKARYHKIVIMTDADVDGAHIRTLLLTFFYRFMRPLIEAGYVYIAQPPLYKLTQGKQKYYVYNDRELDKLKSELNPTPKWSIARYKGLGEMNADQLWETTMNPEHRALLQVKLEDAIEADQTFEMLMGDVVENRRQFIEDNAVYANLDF

## COc1cc([C@@H]2c3cc4c(cc3[C@@H](O[C@@H]3O[C@@H]5CO[C@@H](C)O[C@H]5[C@H](O)[C@H]3O)[C@H]3COC(=O)[C@H]23)OCO4)cc(OC)c1O [ETOPOSIDE]
HUVEC
  IC50: 5.21 µM

## COC(=O)[C@H](C)NC(=O)c1ccc(NC(=O)c2[nH]c(C)c(Cl)c2Cl)c(OCCN)c1
[1]
  IC50: 3.7 µM
Escherichia coli [2]
  MIC90: 25 µM (≈ 11.4 µg/mL)
Staphylococcus aureus [3]
  MIC90: 50 µM (≈ 22.9 µg/mL)
Pseudomonas aeruginosa
  inhibition of growth at 50 µM: 35%
Escherichia coli [4]
  Activity: 89%
Escherichia coli [5]
  inhibition of growth at 50 µM: 100%
Enterococcus faecalis [6]
  inhibition of growth at 50 µM: 100%
DNA gyrase subunit B [7]
  IC50: 0.39 µM
DNA gyrase subunit B [8]
  IC50: 0.034 µM
Enterococcus faecalis [9]
  MIC90: 25 µM (≈ 11.4 µg/mL)
Staphylococcus aureus [10]
  inhibition of growth at 50 µM: 82%
Escherichia coli [11]
  inhibition of growth at 50 µM: 47%
Escherichia coli [12]
  inhibition of growth at 50 µM: 67%

## CNc1cc(F)cc2c1[nH]c1nc(Oc3cnc(C)nc3)nc(N3C[C@H]4CCN[C@H]4C3)c12
[13]
  Ki: < 0.0001 µM
Staphylococcus aureus [14]
  MIC: 0.06 µg/mL (≈ 0.138 µM)

## Cc1[nH]c(C(=O)Nc2ccc(C(=O)N[C@@H](C)c3n[nH]c(=O)o3)cc2OC(C)C)c(Cl)c1Cl
Escherichia coli [15]
  Activity: inactive
Staphylococcus aureus [16]
  MIC90: 4.17 µM (≈ 2.01 µg/mL)
[1]
  IC50: 12 µM
Escherichia coli [17]
  Activity: inactive
Escherichia coli [18]
  Activity: inactive
Escherichia coli [19]
  Activity: inactive
Escherichia coli [20]
  MIC90: 13.8 µM
Escherichia coli [21]
  Activity: inactive
Escherichia coli [22]
  Activity: inactive
Pseudomonas aeruginosa
  inhibition of growth at 50 µM: -1%
Escherichia coli [23]
  Activity: inactive
Escherichia coli [5]
  inhibition of growth at 50 µM: 51%
Escherichia coli [24]
  Activity: inactive
Escherichia coli [25]
  Activity: inactive
Escherichia coli [26]
  Activity: inactive
Escherichia coli [27]
  MIC90: 4.6 µM
[28]
  viability at 72 h, 50 µM: 85%
Enterococcus faecalis [6]
  inhibition of growth at 50 µM: 97%
Escherichia coli [29]
  Activity: inactive
Escherichia coli [30]
  Activity: inactive
Enterococcus faecalis [9]
  MIC90: 1.56 µM (≈ 0.752 µg/mL)
Escherichia coli [31]
  MIC90: 10.2 µM
HUVEC
  IC50: 40.7 µM
Staphylococcus aureus [10]
  inhibition of growth at 50 µM: 100%
Escherichia coli [11]
  inhibition of growth at 50 µM: 0%
[32]
  IC50: 11 µM
Staphylococcus aureus [33]
  MIC90: 3.13 µM (≈ 1.51 µg/mL)
Escherichia coli [12]
  inhibition of growth at 50 µM: 5%

## Cc1[nH]c(C(=O)Nc2ccc(C(=O)NCC(=O)O)cc2OC(C)C)c(Cl)c1Cl
Enterococcus faecalis [34]
  MIC: 50 µM (≈ 21.4 µg/mL)
[32]
  IC50: 11 µM

## O=C(O)c1cn(C2CC2)c2cc(N3CCNCC3)c(F)cc2c1=O [CIPROFLOXACIN]
Escherichia coli [35]
  MIC90: 0.05 µM (≈ 0.0166 µg/mL)
